For 12 compounds, IC50 and selectivity ratio results are on record in ChEMBL document CHEMBL3352271, “Antitrypanosomal quinoline alkaloids from the roots of Waltheria indica” (J Nat Prod, 2014).

In data set [1] the test system is Trypanosoma brucei rhodesiense. In words: Antitrypanosomal activity against Trypanosoma brucei rhodesiense STIB900 trypomastigote forms. It is filed as functional, organism-based.
Data set [2] concerns Trypanosoma cruzi. Kind of data set: Antitrypanosomal activity against LacZ expressing Trypanosoma cruzi Tuluhaen C2C4 amastigotes. It is filed as functional, organism-based.
Data set [3] is described as follows: Selectivity index, ratio of IC50 against rat L6 cells to IC50 against Trypanosoma cruzi Tuluhaen C2C4. It is filed as toxicity, cell-based. The note with it: read-out: Ratio IC50. An outline of the steps:
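Selectivity index calculated as the IC50 for L6 cytotoxicity divided by the IC50 for antitrypanosomal activity against T. cruzi amastigotes (Tulahuen C4).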

Data set [4] concerns Trypanosoma brucei brucei. In words: Antitrypanosomal activity against Trypanosoma brucei brucei NYSM bloodstream forms incubated for 46 hrs by alamar blue assay. It is filed as functional, organism-based. In a few lines:
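Bloodstream parasites grown in HMI-9 medium with 10% FCS, wild type. Plated at a final density of 0.5 × 10^5 cells/mL with compound dilutions for 46 h, then AlamarBlue added for 2 more h. Fluorescence read at excitation 530 nm, emission 584 nm. IC50 from nonlinear sigmoidal dose–response fit; triplicate runs, reported ± SD.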
(The colour change of resazurin is a common sign of viable cells or microbes.)

The test system of data set [5] is L6. In words: Cytotoxicity against rat L6 cells. It is filed as cell-based.

With `CCCCCCCC[C@H]1CCCc2c1c(=O)c(OC)c(C)n2OC`, the IC50 in data set [1] was 53.3 µM; in data set [2], 100 nM; in data set [4] it was over 100 µM; in data set [5], 190 nM. The selectivity ratio in data set [3] came out at 1.9.
Turning to `CCCCCCCC[C@@H]1CCCc2[nH]c(C)c(OC)c(=O)c21`, the IC50 in data set [1] was 32.6 µM; in data set [2] it was 490 nM; in data set [4], over 100 µM; in data set [5] it was 750 nM. For the same compound, in data set [3], the selectivity ratio worked out at 1.5.
On the same counts, the results for `CCCCCCCC[C@H]1CC[C@@H](OC)c2[nH]c(C)c(OC)c(=O)c21` are 38.5 µM, 230 nM, 80.3 µM, 910 nM and 4.
For `CCCCCCCCc1ccc(OC)c2[nH]c(C)c(OC)c(=O)c12`, the IC50 in data set [1] came out at 38.6 µM; in data set [2], 1100 nM; in data set [4] it was 31 µM; in data set [5], 25700 nM. Besides, in data set [3], the selectivity ratio was determined as 22.7.
`COc1c(C)n(OC)c2c(c1=O)[C@@H](CCCCCc1ccccc1)CCC2`: the IC50 is 30.4 µM in data set [1], 20 nM in data set [2], 24.1 µM in data set [4] and 640 nM in data set [5]. In addition, the selectivity ratio in data set [3] is 33.8.
Consider `COc1c(C)n(OC)c2c(c1=O)[C@@H](CCCCCc1ccccc1)CC[C@H]2OC`, for which the IC50 in data set [1] worked out at 35.9 µM; in data set [2], 40 nM; in data set [5] it was 260 nM. For the same compound, the selectivity ratio in data set [3] was determined as 6.5.
Regarding `CCCCCCCC[C@@H]1CCCc2c1c(=O)c(OC)c(CO)n2OC`, the half-inhibitory concentration (IC50) is 87.9 µM in data set [1], 2200 nM in data set [2], over 100 µM in data set [4] and 22100 nM in data set [5]. Besides, the selectivity ratio in data set [3] came to 10.1.
With `CCCCCCCC[C@H]1CC[C@@H](OC)c2c1c(=O)c(OC)c(C)n2OC`, the IC50 in data set [1] was 45.8 µM; in data set [2], 40 nM; in data set [4], over 100 µM; in data set [5], 70 nM. Besides, in data set [3], the selectivity ratio came to 1.8.
Consider `COc1c(OC)c(C)[n+]([O-])c2c1[C@H](CCCCCc1ccccc1)CCC2`, for which the figures for the half-maximal inhibitory concentration (IC50) in data set [1], in data set [2] and in data set [5] were 55.7 µM, 3100 nM and 41100 nM, respectively. In data set [3], the selectivity ratio worked out at 13.5.
With `CCCCCCCC[C@H]1CCC(=O)c2[nH]c(C)c(OC)c(=O)c21`, the IC50 in data set [1] was 14.3 µM; in data set [2] it was 170 nM; in data set [4] it was over 100 µM; in data set [5], 184000 nM. Further, in data set [3], the selectivity ratio is 1080.
In data set [2], `O=C(Cn1ccnc1[N+](=O)[O-])NCc1ccccc1` [BENZNIDAZOLE] displayed an IC50 of 2900 nM.
For the compound `Cc1ccc(C(=O)Nc2ccc(S(=O)(=O)O)c3cc(S(=O)(=O)O)cc(S(=O)(=O)O)c23)cc1NC(=O)c1cccc(NC(=O)Nc2cccc(C(=O)Nc3cc(C(=O)Nc4ccc(S(=O)(=O)O)c5cc(S(=O)(=O)O)cc(S(=O)(=O)O)c45)ccc3C)c2)c1` [SURAMIN], half-maximal inhibition in data set [4] (IC50) was put at 0.31 µM.

A word on the IC50: it is the point on the concentration scale where inhibition reaches its midpoint. A high value points to weaker potency.
